In brackets after ≈: the same amount, converted by molar mass.
Assays:
Staphylococcus aureus [1] = test: Antimicrobial activity against Hospital-acquired methicillin-resistant Staphylococcus aureus isolate 56 by broth microdilution method; assay type: functional
In short: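 Tigecycline MIC by CLSI broth microdilution, run in triplicate; modal MIC reported. Isolates stored at –80°C in double-strength skim milk and subcultured twice on Trypticase soy agar with 5% sheep blood before use.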

[2] = Cmax in neutropenic ICR mouse infected with Staphylococcus aureus ATCC 29213 at 6.25 mg/kg, sc by HPLC; assay type: ADME, organism-based; parameters: dose 6.25 mg/kg, route subcutaneous; details: in vivo
In short: (§1)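 Neutropenic female ICR mice (cyclophosphamide 150 and 100 mg/kg ip, 4 days and 1 day before inoculation), both thighs inoculated im with ~10^7 CFU/ml of ATCC 29213. Single sc doses of 50, 25, 12.5 or 6.25 mg/kg. Cardiac blood taken from groups of six at 8–12 times over 0.5–24 h. Serum measured by HPLC (linear 0.05–5 µg/ml). Two-compartment fit by nonlinear least squares; AUC by trapezoidal rule.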

[3] = Tmax in neutropenic ICR mouse infected with Staphylococcus aureus ATCC 29213 at 25 mg/kg, sc by HPLC; assay type: ADME, organism-based; parameters: dose 25 mg/kg, route subcutaneous; details: in vivo; in short: as §1
[4] = Tmax in neutropenic ICR mouse infected with Staphylococcus aureus ATCC 29213 at 6.25 mg/kg, sc by HPLC; assay type: ADME, organism-based; parameters: dose 6.25 mg/kg, route subcutaneous; details: in vivo; in short: as §1
[5] = AUC (0 to 24 hrs) in neutropenic ICR mouse infected with Staphylococcus aureus ATCC 29213 at 6.25 mg/kg, sc by HPLC; assay type: ADME, organism-based; parameters: time < 24 hr, dose 6.25 mg/kg, route subcutaneous; details: plasma; in short: as §1
Staphylococcus aureus [6] = test: Antimicrobial activity against community-acquired methicillin-resistant Staphylococcus aureus isolate 156 infected in neutropenic ICR mouse assessed as decrease in bacterial density at 1.56 to 400 mg/kg, sc after 24 hrs; assay type: functional; details: dose mg/kg 1.56-400; route subcutaneous
In short: (§2)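 Female ICR mice (~25 g) made neutropenic with cyclophosphamide 150 and 100 mg/kg ip, 4 and 1 days before infection. Each thigh inoculated im with 0.1 ml of ~10^7 CFU/ml from an overnight subculture. Tigecycline sc (0.2 ml) given 2 h later as single or multiple doses of 1.56–50 mg/kg, 1.56–400 mg/kg/day, 3 mice/group. Saline-injected controls. Thighs harvested at 24 h, homogenized in saline, plated on blood agar; log10 CFU change vs 0-h controls.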

[7] = fAUC/MIC in methicillin-sensitive Staphylococcus aureus ATCC 29213-infected neutropenic ICR mouse at 80% effective exposure index; assay type: functional
In short: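 fT>MIC, fCmax/MIC and fAUC/MIC were built from the serum pharmacokinetics, protein binding, modal broth-microdilution MIC (triplicate, CLSI) and 24-h thigh CFU change. Each index was fit to a sigmoidal Emax model. EI50, EI80 and stasis exposures were taken from each isolate's curve.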

[8] = fAUC/MIC in community acquired methicillin-resistant Staphylococcus aureus isolate 147-infected neutropenic ICR mouse at 80% effective exposure index; assay type: functional
In short: (§3)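 Single-dose serum PK in infected neutropenic mice (sc 6.25–50 mg/kg; HPLC; two-compartment fit; AUC by trapezoidal rule; lower doses simulated). Free fraction from ultrafiltration of spiked mouse serum, in triplicate. Free exposures divided by modal MIC and plotted against 24-h log10 CFU change with a sigmoidal Emax model; EI50, EI80 and stasis values read from the fitted curves.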

[9] = fAUC/MIC in community acquired methicillin-resistant Staphylococcus aureus isolate 144-infected neutropenic ICR mouse at 50% effective exposure index; assay type: functional; in short: as §3
[10] = fAUC/MIC in community acquired methicillin-resistant Staphylococcus aureus isolate 147-infected neutropenic ICR mouse at 50% effective exposure index; assay type: functional; in short: as §3
[11] = fAUC/MIC in methicillin-sensitive Staphylococcus aureus ATCC 25923-infected neutropenic ICR mouse at stasis dose; assay type: functional; in short: as §3
[12] = fAUC/MIC in hospital-acquired methicillin-resistant Staphylococcus aureus isolate 152-infected neutropenic ICR mouse at stasis dose; assay type: functional; in short: as §3
Staphylococcus aureus [13] = test: Antimicrobial activity against methicillin-sensitive Staphylococcus aureus ATCC 29213 infected in neutropenic ICR mouse assessed as change in bacterial load after 24 hrs; assay type: functional
In short: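 Neutropenic ICR mice had both thighs inoculated with ~10^7 CFU/ml; dosing began 2 h later. Groups of three received 1.56–400 mg/kg/day sc as single or divided doses, with saline-dosed controls. Thighs were homogenized and plated on blood agar at 24 h. Read-out was the log10 CFU/ml change relative to 0-h controls.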

Staphylococcus aureus [14] = test: Antimicrobial activity against community acquired methicillin-resistant Staphylococcus aureus isolate 156 infected in immunocompetent ICR mouse assessed as reduction in bacterial load at 1.56 […] after 24 hrs; assay type: functional
In short: (§4)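 Non-neutropenic ICR mice (no cyclophosphamide). Each thigh inoculated im with 0.1 ml of ~10^8 CFU/ml. Tigecycline given sc once daily at 1.56, 3.13, 6.25 or 12.5 mg/kg starting 2 h post-infection, 3 mice/group. Thighs harvested at 24 h, homogenized, plated on blood agar; log10 CFU change vs 0-h controls.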

Staphylococcus aureus [15] = test: Antimicrobial activity against community acquired methicillin-resistant Staphylococcus aureus isolate 156 infected in immunocompetent ICR mouse assessed as reduction in bacterial load at 12.5 […] after 24 hrs; assay type: functional; in short: as §4
[16] = fAUC/MIC in community acquired methicillin-resistant Staphylococcus aureus isolate 156 infected-immunocompetent ICR mouse at 12.5 […], sc QD; assay type: functional
In short: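 Derived from neutropenic-mouse serum PK (HPLC, two-compartment fit) with ultrafiltration protein-binding correction, divided by modal MIC.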

Staphylococcus aureus [17] = test: Antimicrobial activity against community acquired methicillin-resistant Staphylococcus aureus isolate 156 infected in neutropenic ICR mouse assessed as change in bacterial load at 6.25 […] after 24 hrs; assay type: functional; in short: as §2
[18] = Plasma protein binding in mouse; assay type: ADME, cell-free; details: read-out: PPB (converted)
[19] = Plasma protein binding in human; assay type: ADME, cell-free; details: read-out: PPB (converted)
Acinetobacter baumannii = test: Antimicrobial activity against carbapenem-intermediate,-resistant Acinetobacter baumannii assessed as decrease in bacterial count at 0.8 times of MIC after 48 hrs by time kill analysis; assay type: functional
[20] = r2 for fAUC/MIC in methicillin-sensitive Staphylococcus aureus ATCC 25923-infected neutropenic ICR mouse
[21] = r2 for fCmax/MIC in methicillin-sensitive Staphylococcus aureus ATCC 25923-infected neutropenic ICR mouse
[22] = r2 for fT>MIC in hospital-acquired methicillin-resistant Staphylococcus aureus isolate 152-infected neutropenic ICR mouse
[23] = r2 for fT>MIC in community acquired methicillin-resistant Staphylococcus aureus isolate 144-infected neutropenic ICR mouse
[24] = r2 of fCmax/MIC in hospital-acquired methicillin-resistant Staphylococcus aureus isolate 56-infected neutropenic ICR mouse
[25] = r2 for fAUC/MIC in community acquired methicillin-resistant Staphylococcus aureus isolate 156-infected neutropenic ICR mouse
[26] = r2 for fCmax/MIC in community acquired methicillin-resistant Staphylococcus aureus isolate 156-infected neutropenic ICR mouse

CN(C)c1cc(NC(=O)CNC(C)(C)C)c(O)c2c1C[C@H]1C[C@H]3[C@H](N(C)C)C(O)=C(C(N)=O)C(=O)[C@@]3(O)C(O)=C1C2=O [TIGECYCLINE]
MIC (Staphylococcus aureus [1]): 0.5 µg/mL (≈ 0.854 µM)
Cmax [2]: 1680 ng/mL
Tmax [3]: 31.8 min
Tmax [4]: 4.8 min
AUC(0-t) at 24 h [5]: 4800 ng·h/mL
CFU (Staphylococcus aureus [6]): 1.5
fAUC/MIC [7]: 4.1
fAUC/MIC [8]: 3.5
fAUC/MIC [9]: 2.2
fAUC/MIC [10]: 1.5
fAUC/MIC [11]: 5.3
fAUC/MIC [12]: 1.6
log10CFU/ml (Staphylococcus aureus [13]): 2.3
log10cfu (Staphylococcus aureus [14]): 1.6
log10cfu (Staphylococcus aureus [15]): 1.6
fAUC/MIC [16]: 8.8
log10CFU/ml (Staphylococcus aureus [17]): 0.1
fraction unbound [18]: 0.188
fraction unbound [19]: 0.29
log10cfu (Acinetobacter baumannii): 3.5
r2 [20]: 0.877
r2 [21]: 0.508
r2 [22]: 0.511%
r2 [23]: 0.552%
r2 [24]: 0.704
r2 [25]: 0.97
r2 [26]: 0.88

From ChEMBL document CHEMBL1629660, “Pharmacodynamics of tigecycline against phenotypically diverse Staphylococcus aureus isolates in a murine thigh model” (Antimicrob Agents Chemother, 2009)
